Data set [1] in a line: Inhibition of biotinylated PEX5-derived ALSENWAQEFLA binding to Trypanosoma brucei N-terminal His-tagged PEX14 (21 to 84 residues) expressed in Escherichia coli BL21 by Alphascreen assay. The gist of the method: (§1)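 His-tagged PEX14 (21-84) at 3 nM with 10 nM biotinylated peptide in PBS containing 5 mg/mL BSA and 0.01% Tween-80; 5 µg/mL streptavidin donor and nickel chelate acceptor beads; 5% DMSO held constant.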
For orientation: In Alpha technology, singlet oxygen from a donor bead excites a nearby acceptor bead.

Data set [2] in a line: Inhibition of biotinylated PEX5-derived ALSENWAQEFLA binding to Trypanosoma cruzi N-terminal His-tagged PEX14 (21 to 84 residues) expressed in Escherichia coli BL21 by Alphascreen assay. The method, boiled down:
as §1

For data set [3], the target named is Peroxisomal membrane protein PEX14 (Homo sapiens, UniProt O75381). Description: Inhibition of biotinylated PEX5-derived ALSENWAQEFLA binding to human N-terminal His-tagged PEX14 (21 to 84 residues) expressed in Escherichia coli BL21 by Alphascreen assay. The method, boiled down:
as §1

Data set [4] deals with Trypanosoma brucei brucei. As to the kind of experiment: Antitrypanosomal activity against bloodstream form of Trypanosoma brucei brucei Lister 427 after 66 hrs by Resazurin dye-based fluorescence assay. The data set is classed as functional, organism-based. The following applies: Lister 427, 66 h.
The test system of the next data set is HepG2. As to the kind of experiment: Cytotoxicity against human HepG2 cells assessed as reduction in cell viability measured after 66 hrs by resazurin dye based fluorescence assay. The following applies: HepG2, 66 h. In general terms: Resazurin is reduced to fluorescent resorufin, in cell work by metabolically active cells.
The nature of data set [5]: Selectivity index, ratio of EC50 for human HepG2 cells to EC50 for antitrypanosomal activity against bloodstream form of Trypanosoma brucei brucei Lister 427.

SMILES strings stand for the structures. A value given as a limit tells only on which side of the number the result lay.

As usually defined, the EC50 is the midpoint of the concentration-response curve.

Chain of Peroxisomal membrane protein PEX14 (O75381 whole entry, change not shown, the tested form may be a part): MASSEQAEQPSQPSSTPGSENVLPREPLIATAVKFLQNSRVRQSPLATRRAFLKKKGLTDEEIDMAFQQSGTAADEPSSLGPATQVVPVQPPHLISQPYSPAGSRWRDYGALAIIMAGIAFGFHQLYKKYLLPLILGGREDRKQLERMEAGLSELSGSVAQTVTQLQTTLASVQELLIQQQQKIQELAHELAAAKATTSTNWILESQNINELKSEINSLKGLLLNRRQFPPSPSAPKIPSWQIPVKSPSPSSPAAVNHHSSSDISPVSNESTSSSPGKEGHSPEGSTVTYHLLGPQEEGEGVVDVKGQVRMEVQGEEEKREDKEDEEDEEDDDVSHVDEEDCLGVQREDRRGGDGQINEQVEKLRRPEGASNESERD

As for `COc1ccc(CN2CCc3nn4c(c3C2)CN(Cc2cccc3ccccc23)C4=O)c2ccccc12`, the EC50 is 103 µM in data set [1]; 448 µM in data set [2]; over 1000 µM in data set [3]; 5.61 µM in data set [4]; over 50 µM with HepG2. In addition, the selectivity ratio in data set [5] was over 8.9.
Turning to `COc1ccc(CN2CCc3nn4c(c3C2)C(=O)N(Cc2cccc3ccccc23)CC4)c2ccccc12`, the 50% effective concentration (EC50) is 49.2 µM in data set [1]; 463 µM in data set [2]; over 1000 µM in data set [3]; 6.42 µM in data set [4]; over 50 µM with HepG2. Also, the selectivity ratio in data set [5] is over 7.8.
On to `COc1ccc(CN2CCc3c(c(C(=O)NCc4cccc5ccccc45)nn3CCN3CCOCC3)C2)c2ccccc12`, for which the EC50 amounted to 88.1 µM in data set [1]; 162 µM in data set [2]; 166 µM in data set [3]; 3.58 µM in data set [4]; 42 µM in the data set on HepG2. In data set [5], the selectivity ratio came out at 11.7.

Source of the values: ChEMBL document CHEMBL4376870, “Structure-Activity Relationship in Pyrazolo[4,3-c]pyridines, First Inhibitors of PEX14-PEX5 Protein-Protein Interaction with Trypanocidal Activity” (J Med Chem, 2020).
